# ChEMBL document CHEMBL1157608, “The discovery of 4-{1-[({2,5-dimethyl-4-[4-(trifluoromethyl)benzyl]-3-thienyl}carbonyl)amino]cyclopropyl}benzoic acid (MK-2894), a potent and selective prostaglandin E2 subtype 4 receptor antagonist” (J Med Chem, 2010)
# Assays:
# [1] = target: Prostaglandin E2 receptor EP2 subtype (Homo sapiens, UniProt P43116); test: Displacement of [3H]PGE2 from human EP2 receptor expressed in HEK293-EBNA cells by scintillation counting; type: cell-based
# How it was run: (§1)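 Radioligand binding on membranes from HEK 293(EBNA) clonal lines overexpressing each prostanoid receptor, using the respective 3H-prostaglandin or thromboxane ligand; EP4 binding also run with 10% human serum; Ki as means of at least three experiments (rEP2, rEP3 n = 1).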
# [2] = target: T1, Prostaglandin E2 receptor EP1 subtype (Homo sapiens, UniProt P34995); test: Displacement of [3H]PGE2 from human EP1 receptor expressed in HEK293-EBNA cells by scintillation counting; type: cell-based; how it was run: as §1
# T1 sequence (P34995 whole entry): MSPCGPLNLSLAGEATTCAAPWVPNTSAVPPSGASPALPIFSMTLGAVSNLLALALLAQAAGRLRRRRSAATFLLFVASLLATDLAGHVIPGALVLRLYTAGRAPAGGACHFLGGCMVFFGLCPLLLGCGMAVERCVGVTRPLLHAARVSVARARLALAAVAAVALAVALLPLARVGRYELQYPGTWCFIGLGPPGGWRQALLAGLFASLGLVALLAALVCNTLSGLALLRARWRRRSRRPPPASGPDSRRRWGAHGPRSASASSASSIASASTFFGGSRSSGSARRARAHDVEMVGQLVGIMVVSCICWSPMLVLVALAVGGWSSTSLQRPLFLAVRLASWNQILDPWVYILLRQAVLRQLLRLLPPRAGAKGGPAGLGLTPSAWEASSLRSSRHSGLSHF
# [3] = target: T2, Prostaglandin E2 receptor EP3 subtype (Homo sapiens, UniProt P43115); test: Displacement of [3H]PGE2 from human EP3 receptor expressed in HEK293-EBNA cells by scintillation counting; type: cell-based; how it was run: as §1
# T2 sequence (P43115 whole entry): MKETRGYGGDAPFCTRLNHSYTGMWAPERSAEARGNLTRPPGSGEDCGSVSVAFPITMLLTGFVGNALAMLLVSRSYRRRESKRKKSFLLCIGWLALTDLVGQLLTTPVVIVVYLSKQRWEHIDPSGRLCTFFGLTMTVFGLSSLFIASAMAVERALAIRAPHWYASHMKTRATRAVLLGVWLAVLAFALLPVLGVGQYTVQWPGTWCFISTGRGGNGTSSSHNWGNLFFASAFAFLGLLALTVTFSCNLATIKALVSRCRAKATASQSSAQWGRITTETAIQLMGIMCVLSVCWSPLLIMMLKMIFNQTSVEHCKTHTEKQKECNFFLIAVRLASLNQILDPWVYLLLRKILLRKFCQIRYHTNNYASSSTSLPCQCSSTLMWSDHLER
# [4] = target: T3, Prostaglandin D2 receptor 2 (Homo sapiens, UniProt Q9Y5Y4); test: Displacement of [3H]PGD2 from human DP2 receptor expressed in HEK293-EBNA cells by scintillation counting; type: cell-based; how it was run: as §1
# T3 sequence (Q9Y5Y4 whole entry): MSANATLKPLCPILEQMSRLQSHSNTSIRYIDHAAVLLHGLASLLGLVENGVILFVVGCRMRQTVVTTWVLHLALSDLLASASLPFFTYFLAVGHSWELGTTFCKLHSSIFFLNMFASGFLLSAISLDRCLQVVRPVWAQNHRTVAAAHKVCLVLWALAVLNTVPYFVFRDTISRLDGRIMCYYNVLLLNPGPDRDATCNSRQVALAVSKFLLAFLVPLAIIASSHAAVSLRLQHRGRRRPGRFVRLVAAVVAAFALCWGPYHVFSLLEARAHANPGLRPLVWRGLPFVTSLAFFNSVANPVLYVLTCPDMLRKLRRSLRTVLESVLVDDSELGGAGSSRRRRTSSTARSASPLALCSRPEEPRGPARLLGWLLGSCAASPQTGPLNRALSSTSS
# [5] = target: T4, Prostaglandin E2 receptor EP4 subtype (Homo sapiens, UniProt P35408); test: Antagonist activity at human EP4 receptor expressed in HEK293 cells assessed as inhibition of PGE2-induced cAMP accumulation by scintillation proximity assay; type: functional, cell-based
# T4 sequence (P35408 whole entry): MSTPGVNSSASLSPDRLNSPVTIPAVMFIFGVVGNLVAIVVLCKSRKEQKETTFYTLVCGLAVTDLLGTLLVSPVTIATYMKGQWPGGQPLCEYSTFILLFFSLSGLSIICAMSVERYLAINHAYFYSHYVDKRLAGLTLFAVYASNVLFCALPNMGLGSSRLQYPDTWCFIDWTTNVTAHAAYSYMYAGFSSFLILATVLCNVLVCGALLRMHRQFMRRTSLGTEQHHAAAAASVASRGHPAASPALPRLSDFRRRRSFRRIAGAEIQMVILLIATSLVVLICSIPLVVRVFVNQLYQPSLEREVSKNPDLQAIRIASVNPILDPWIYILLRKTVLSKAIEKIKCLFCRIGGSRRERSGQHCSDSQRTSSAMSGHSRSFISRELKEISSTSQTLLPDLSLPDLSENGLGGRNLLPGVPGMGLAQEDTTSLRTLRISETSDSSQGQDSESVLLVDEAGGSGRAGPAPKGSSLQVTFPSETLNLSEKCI
# How it was run: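 HEK 293 cells; inhibition of PGE2-induced cAMP accumulation measured, with and without 10% human serum; means of at least three experiments.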
# Thromboxane A2 receptor = target: T5, Thromboxane A2 receptor (Homo sapiens, UniProt P21731); test: Displacement of [3H]SQ29548 from human TP receptor expressed in HEK293-EBNA cells by scintillation counting; type: cell-based; how it was run: as §1
# T5 sequence (P21731 whole entry): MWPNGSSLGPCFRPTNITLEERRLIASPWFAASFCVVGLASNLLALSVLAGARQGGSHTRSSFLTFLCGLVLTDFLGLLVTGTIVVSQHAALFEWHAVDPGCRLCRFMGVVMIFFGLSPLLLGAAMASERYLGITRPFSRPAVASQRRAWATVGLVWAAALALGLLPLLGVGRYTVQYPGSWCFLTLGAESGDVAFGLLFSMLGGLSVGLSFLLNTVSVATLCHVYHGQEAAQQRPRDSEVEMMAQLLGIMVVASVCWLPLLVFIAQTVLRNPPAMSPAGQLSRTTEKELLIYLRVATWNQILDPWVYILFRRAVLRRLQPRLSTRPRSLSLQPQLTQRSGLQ
# [6] = target: Prostaglandin F2-alpha receptor (Homo sapiens, UniProt P43088); test: Displacement of [3H]PGF2alpha from human FP receptor expressed in HEK293-EBNA cells by scintillation counting; type: cell-based; how it was run: as §1
# Chain of Prostaglandin F2-alpha receptor (P43088 whole entry): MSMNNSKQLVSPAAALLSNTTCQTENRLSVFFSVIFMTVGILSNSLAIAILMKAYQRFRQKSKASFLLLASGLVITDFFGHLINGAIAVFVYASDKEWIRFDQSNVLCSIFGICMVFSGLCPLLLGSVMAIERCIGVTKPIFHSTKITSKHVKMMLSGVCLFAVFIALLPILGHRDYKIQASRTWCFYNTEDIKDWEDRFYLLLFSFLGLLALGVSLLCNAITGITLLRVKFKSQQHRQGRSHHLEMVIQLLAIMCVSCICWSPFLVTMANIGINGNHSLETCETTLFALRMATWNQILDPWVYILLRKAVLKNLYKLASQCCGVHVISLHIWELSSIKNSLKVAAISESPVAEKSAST
# [7] = target: T6, Prostaglandin D2 receptor (Homo sapiens, UniProt Q13258); test: Displacement of [3H]PGD2 from human DP1 receptor expressed in HEK293-EBNA cells by scintillation counting; type: cell-based; how it was run: as §1
# T6 sequence (Q13258 whole entry): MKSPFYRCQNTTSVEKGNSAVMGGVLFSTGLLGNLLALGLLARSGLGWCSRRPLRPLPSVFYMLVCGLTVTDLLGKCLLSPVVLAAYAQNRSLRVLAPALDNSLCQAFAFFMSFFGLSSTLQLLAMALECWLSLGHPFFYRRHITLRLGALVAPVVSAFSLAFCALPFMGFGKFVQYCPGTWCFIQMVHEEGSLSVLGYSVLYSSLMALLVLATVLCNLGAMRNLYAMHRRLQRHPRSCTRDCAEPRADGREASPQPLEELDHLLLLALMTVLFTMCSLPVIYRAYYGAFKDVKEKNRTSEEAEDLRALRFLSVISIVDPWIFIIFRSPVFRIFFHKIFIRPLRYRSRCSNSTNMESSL
# Prostacyclin receptor = Prostacyclin receptor (Homo sapiens, UniProt P43119); test: Displacement of [3H]iloprost from human IP receptor expressed in HEK293-EBNA cells by scintillation counting; type: cell-based; how it was run: as §1
# Chain of Prostacyclin receptor (P43119 whole entry): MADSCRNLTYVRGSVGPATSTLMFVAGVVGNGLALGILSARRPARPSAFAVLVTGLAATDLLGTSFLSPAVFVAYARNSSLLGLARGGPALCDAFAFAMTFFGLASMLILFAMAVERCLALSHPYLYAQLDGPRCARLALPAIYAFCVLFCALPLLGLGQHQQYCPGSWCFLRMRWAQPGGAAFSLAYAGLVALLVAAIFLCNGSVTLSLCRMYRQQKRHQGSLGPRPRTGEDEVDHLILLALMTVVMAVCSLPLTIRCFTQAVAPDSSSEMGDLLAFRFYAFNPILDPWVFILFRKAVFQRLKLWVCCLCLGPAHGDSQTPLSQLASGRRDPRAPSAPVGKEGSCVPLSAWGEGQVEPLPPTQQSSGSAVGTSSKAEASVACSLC
# Rattus norvegicus [8] = species on record: Rattus norvegicus; test: Analgesic activity against complete Freund's adjuvant-induced Sprague-Dawley rat inflammatory pain assessed as inhibition of chronic paw swelling; type: functional
# How it was run: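 Adjuvant-induced arthritis in rats: CFA injected into primary paw on day 0; oral dosing in 0.5% methocel once daily for 9 days starting day 9; secondary paw swelling measured; plasma levels taken 24 h after final dose; n = 7/group; 1-way ANOVA/Dunnett's vs vehicle.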
# [9] = target: T4, Prostaglandin E2 receptor EP4 subtype; test: Displacement of [3H]PGE2 from human EP4 receptor expressed in HEK293-EBNA cells by scintillation counting; type: cell-based; how it was run: as §1
# Rattus norvegicus [10] = test: Analgesic activity in po dosed Sprague-Dawley rat assessed as inhibition of carrageenan-induced mechanical hyperalgesia relative to control; type: functional
# How it was run: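 SD rats given subplantar carrageenan; compound dosed orally as a single dose; mechanical hyperalgesia read at 3 h post carrageenan, 1 h post dose; inhibition expressed vs vehicle control; n = 10-20/group; 1-way ANOVA/Dunnett's.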
# Chain of Prostaglandin E2 receptor EP2 subtype (P43116 whole entry): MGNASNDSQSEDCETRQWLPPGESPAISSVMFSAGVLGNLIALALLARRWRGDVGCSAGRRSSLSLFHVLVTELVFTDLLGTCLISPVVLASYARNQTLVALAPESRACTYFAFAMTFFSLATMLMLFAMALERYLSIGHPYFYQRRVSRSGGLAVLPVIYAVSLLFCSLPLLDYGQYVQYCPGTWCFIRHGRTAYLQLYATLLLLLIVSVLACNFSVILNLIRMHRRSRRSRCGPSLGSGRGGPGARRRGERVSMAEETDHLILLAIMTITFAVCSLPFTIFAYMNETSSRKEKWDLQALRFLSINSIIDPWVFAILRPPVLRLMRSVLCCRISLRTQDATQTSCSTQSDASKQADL
Structure (SMILES),Ki [1],Ki [2],Ki [3],Ki [4],IC50 [5],Ki (Thromboxane A2 receptor),Ki [6],Ki [7],Ki (Prostacyclin receptor),Ki [9],ED50 (Rattus norvegicus [8]),inhibition (INH) (Rattus norvegicus [10])
Cc1sc(C)c(C(=O)N[C@@H](C)c2ccc(C(=O)O)cc2)c1Cc1ccc(C(F)(F)F)cc1,1190 nM,> 5470 nM,> 5470 nM,> 5470 nM,4.5 nM,> 5470 nM,> 5470 nM,> 5470 nM,> 5470 nM,,,
CS(=O)(=O)c1ccc(C2=C(c3ccccc3)C(=O)OC2)cc1 [ROFECOXIB],,,,,,,,,,,0.7 mg/kg,
Cc1sc(C)c(C(=O)N[C@@H](C)c2ccc(C(=O)O)cc2)c1Cc1cccc(C(F)(F)F)c1,800 nM,> 3460 nM,> 3460 nM,> 3460 nM,4.7 nM,> 3460 nM,> 3460 nM,> 3460 nM,> 3460 nM,2.5 nM,,
Cc1sc(C)c(C(=O)NC2(c3ccc(-c4nn[nH]n4)cc3)CC2)c1Cc1ccc(C(F)(F)F)cc1,> 29000 nM,> 501 nM,> 501 nM,> 501 nM,2.3 nM,> 501 nM,> 501 nM,> 501 nM,> 501 nM,0.63 nM,,
CS(=O)(=O)c1ccc(C2=C(c3ccc(F)c(F)c3)C(=O)OC2)cc1,,,,,,,,,,,0.5 mg/kg,70%
Cc1sc(C)c(C(=O)NC2(c3ccc(C(=O)O)cc3)CC2)c1Cc1cccc(C(F)(F)F)c1,> 29100 nM,> 4990 nM,> 4990 nM,> 4990 nM,,> 4990 nM,> 4990 nM,> 4990 nM,> 4990 nM,0.75 nM,,
COc1cccc(OC)c1C1(C(=O)NS(=O)(=O)Cc2ccc(N3Cc4c(c(OCC(F)(F)F)c5cccnc5c4OCC(F)(F)F)C3=O)c(C)c2)CC1,,,,,,,,,,,0.003 mg/kg/day,

# Further compounds by falling Ki [1], results first:
Ki [1],Ki [2],Ki [3],Ki [4],IC50 [5],Ki (Thromboxane A2 receptor),Ki [6],Ki [7],Ki (Prostacyclin receptor),Ki [9],Structure (SMILES),ED50 (Rattus norvegicus [8]),inhibition (INH) (Rattus norvegicus [10])
746 nM,> 456 nM,> 456 nM,> 456 nM,3.6 nM,> 456 nM,> 456 nM,> 456 nM,> 456 nM,,C[C@H](NC(=O)c1c(Cl)sc(Cl)c1Cc1cccc(Cl)c1)c1ccc(C(=O)O)cc1,,
467 nM,> 2230 nM,> 2230 nM,> 2230 nM,8.6 nM,> 2230 nM,> 2230 nM,> 2230 nM,> 2230 nM,,Cc1sc(C)c(C(=O)N[C@@H](C)c2ccc(C(=O)O)cc2)c1Cc1cccc(Cl)c1,,
384 nM,> 224 nM,> 224 nM,> 224 nM,1.8 nM,> 224 nM,> 224 nM,> 224 nM,> 224 nM,0.87 nM,C[C@@H](NC(=O)c1c(Cl)sc(Cl)c1Cc1cccc(Cl)c1)c1ccc(C(=O)O)cc1,,
202 nM,> 2120 nM,> 2120 nM,> 2120 nM,5.4 nM,> 2120 nM,> 2120 nM,> 2120 nM,> 2120 nM,2.9 nM,Cc1sc(C)c(C(=O)N[C@@H](C)c2ccc(C(=O)O)cc2)c1Cc1ccc(Cl)cc1,,
43 nM,> 628 nM,> 628 nM,> 628 nM,1.6 nM,> 628 nM,> 628 nM,> 628 nM,> 628 nM,0.72 nM,O=C(O)c1ccc(CNC(=O)c2c(Cl)sc(Cl)c2Cc2cccc(Cl)c2)cc1,,
16 nM,> 7280 nM,> 7280 nM,> 7280 nM,12 nM,> 7280 nM,> 7280 nM,> 7280 nM,> 7280 nM,6.4 nM,C[C@H](NC(=O)c1cscc1Cc1cccc(Cl)c1)c1ccc(C(=O)O)cc1,,
